Results pooled from the literature.
Each line is one published result; the experiments were not run side by side.
Target: TGF-beta receptor type-1 (TGFBR1, Homo sapiens, UniProt P36897)
One construct used (P36897 34-503): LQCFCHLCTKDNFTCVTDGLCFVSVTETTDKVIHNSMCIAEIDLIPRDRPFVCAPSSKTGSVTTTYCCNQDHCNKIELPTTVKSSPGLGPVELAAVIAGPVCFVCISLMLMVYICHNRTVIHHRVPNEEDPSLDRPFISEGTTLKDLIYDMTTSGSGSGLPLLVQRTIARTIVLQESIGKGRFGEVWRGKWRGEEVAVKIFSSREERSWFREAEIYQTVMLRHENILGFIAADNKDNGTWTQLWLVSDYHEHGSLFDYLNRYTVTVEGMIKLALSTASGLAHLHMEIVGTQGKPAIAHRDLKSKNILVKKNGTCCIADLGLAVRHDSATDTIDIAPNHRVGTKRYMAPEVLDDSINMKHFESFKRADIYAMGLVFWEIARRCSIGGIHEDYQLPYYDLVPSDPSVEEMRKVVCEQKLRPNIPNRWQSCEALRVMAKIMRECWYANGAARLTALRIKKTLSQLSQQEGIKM

| SMILES | test | conditions | remaining binding [%] |
| --- | --- | --- | --- |
| Nc1c(C(=O)NCc2ccc(C(=O)NCCCC3CCCCC3)cc2)cnn1-c1ccccc1 | cell-free assay, competition with immobilised ligand | 0.1 µM | 100 |
| CN(C)c1nccc(-c2cnn3ncccc23)n1 | binding | 1 µM | 100 |
| CCN1CCN(Cc2ccc(C(=O)Nc3ccc(C)c(Oc4ccc5c(c4)CC(=O)N5)c3)cc2C(F)(F)F)CC1 | binding, competition with immobilised ligand | 1 µM | 100 |
| FC(F)(F)c1ccc2c(c1)nc(-c1cccnc1)n2C1CC1 | cell-free assay, competition with immobilised ligand | 1 µM | 78 |
| c1cncc(-c2cccc(Nc3nccc(NC4CCCCC4)n3)c2)c1 | binding, competition with immobilised ligand | 10 µM | 75 |
| Cc1cnc(Nc2ccc(C(=O)N3CCC(N4CCCC4)CC3)cc2)nc1-c1cc2ccccc2s1 | binding, competition with immobilised ligand | 1 µM | 48 |
| Nc1ncc2c(n1)-c1c([nH]c3ccc(C#CC4CC4)cc13)CCCC2 | binding, competition with immobilised ligand | 1 µM | 86 |
| C[C@@H]1CCN(c2nccc(-c3cnn4ncccc34)n2)C1 | binding | 1 µM | 98 |
| COCCOc1nc(-c2ccc(Cl)nc2)nc2c1CN(C(=O)c1ncn3ccccc13)CC2 | cell-free assay, competition with immobilised ligand | 0.1 µM | 100 |
| N[C@@H]1CCN(c2nccc(-c3cnn4ncccc34)n2)C1 | binding | 1 µM | 92 |
| CNCc1ccccc1-c1csc([C@@H](C)Nc2nc(C)nc3cc(OC)c(OC)cc23)c1 | cell-free assay, competition with immobilised ligand | 1 µM | 74 |
| CNC(=O)[C@@H]1CC[C@@H](n2c(-c3ccc4cnccc4c3)nc3ccc(C(=O)NCc4cccc(C(N)=O)c4)cc32)C1 | binding, competition with immobilised ligand | 1 µM | 88 |
| Cc1c(C(=O)O)cc(-c2ccc(C3CCNCC3)cc2)c2ccc(-c3ccc(C(F)(F)F)cc3)cc12 | cell-free assay, competition with immobilised ligand | 1 µM | 89 |
| O=C(Nc1c[nH]nc1C(=O)NC1CCNCC1)c1cc(F)cc(F)c1 | binding, competition with immobilised ligand | 1 µM | 100 |
| C[C@@H]1CN(c2ccc3ncc(-c4ccc5[nH]nc(C6CC6)c5c4)n3n2)C[C@H](C)O1 | binding, competition with immobilised ligand | 50 nM | 100 |
| CN(CCCC(F)(F)F)c1nccc(-c2cnn3ncccc23)n1 | binding | 1 µM | 100 |
| O=C(c1ccc(Nc2ncc(Cl)c(-c3cc4ccccc4s3)n2)cc1)N1CCC(N2CCCC2)CC1 | binding, competition with immobilised ligand | 1 µM | 52 |
